{"data": "Experimental data from different studies", "target": "Dual specificity protein kinase CLK2 (CLK2, Homo sapiens, UniProt P49760)", "method": "competition with immobilised ligand", "note": "Lines come from different studies, so protocols differ."}
{"Structure (SMILES)": "CNC(=O)[C@@H]1CC[C@@H](n2c(-c3ccc4cnccc4c3)nc3ccc(C(=O)NCc4cccc(C(N)=O)c4)cc32)C1", "effect on": "binding", "concentration": "1 µM", "remaining binding [%]": 100}
{"Structure (SMILES)": "CN(CCCC(F)(F)F)c1nccc(-c2cnn3ncccc23)n1", "effect on": "binding", "concentration": "1 µM", "remaining binding [%]": 47}
{"Structure (SMILES)": "O=C(NCC1CCOCC1)c1n[nH]cc1NC(=O)c1c(F)cccc1F", "effect on": "binding", "concentration": "1 µM", "remaining binding [%]": 34}
{"Structure (SMILES)": "Nc1ncc2c(n1)-c1c([nH]c3ccc(C#CC4CC4)cc13)CCCC2", "effect on": "binding", "concentration": "1 µM", "remaining binding [%]": 96}
{"Structure (SMILES)": "Cc1cnc(Nc2ccc(C(=O)N3CCC(N4CCCC4)CC3)cc2)nc1-c1cc2ccccc2s1", "effect on": "binding", "concentration": "1 µM", "remaining binding [%]": 8.8}
{"Structure (SMILES)": "Nc1c(C(=O)NCc2ccc(C(=O)NCCCC3CCCCC3)cc2)cnn1-c1ccccc1", "effect on": "cell-free assay", "concentration": "0.1 µM", "remaining binding [%]": 100}
{"Structure (SMILES)": "O=C(c1ccc(Nc2ncc(Cl)c(-c3ccc(Cl)s3)n2)cc1)N1CCC(N2CCCC2)CC1", "effect on": "binding", "concentration": "1 µM", "remaining binding [%]": 5.2}
{"Structure (SMILES)": "C[C@@]1(Cc2ccc(C#N)cc2)C(=O)N(c2cc(Cl)cc(Cl)c2)c2ncc(C(=O)NC3(c4nc(C5CCC5)no4)CC3)n21", "effect on": "cell-free assay", "concentration": "1 µM", "remaining binding [%]": 100}
{"Structure (SMILES)": "O=C(NCCCN1CCOCC1)c1ccc(Nc2nccc(-c3cc4ccccc4s3)n2)cc1", "effect on": "binding", "concentration": "1 µM", "remaining binding [%]": 28}
{"Structure (SMILES)": "CC(=O)C1=C(C)N(c2cccc(C(F)(F)F)c2)C(=O)N[C@@H]1c1ccc(C#N)nc1", "effect on": "cell-free assay", "concentration": "1 µM", "remaining binding [%]": 100}
{"Structure (SMILES)": "COc1cnc(Nc2cccc(S(N)(=O)=O)c2)nc1N1CCN(c2ccccc2)CC1", "effect on": "binding", "concentration": "1 µM", "remaining binding [%]": 99}
{"Structure (SMILES)": "COc1ccc2c(c1)O[C@H](c1ccc(OC)c(OC)c1)C[C@@H]2NC(=O)C1(c2ccc3c(c2)OC(F)(F)O3)CC1", "effect on": "cell-free assay", "concentration": "1 µM", "remaining binding [%]": 95}
{"Structure (SMILES)": "COc1ncc2cc3ccccc3nc2c1C#N", "effect on": "cell-free assay", "concentration": "5 µM", "remaining binding [%]": 76}
